From ChEMBL document CHEMBL3351600, “Sulfur, selenium and tellurium pseudopeptides: synthesis and biological evaluation” (Bioorg Med Chem, 2014)

What was measured:
MDA-MB-435 = test: Growth inhibition of human MDA-MB-435 cells after 48 hrs; assay type: functional; details: MDA-MB-435, 48 h
Procedure, shortened: (§1)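 NCI-60 human tumour cell line panel screen run at the US National Cancer Institute under its standard cytotoxicity protocol. It covers leukaemia, NSCLC, colon, CNS, melanoma, ovarian, renal, prostate and breast lines. An initial single-dose test was followed by five-dose testing with 48 h compound exposure.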

KM12 = test: Growth inhibition of human KM12 cells after 48 hrs; assay type: functional; details: KM12, 48 h; procedure, shortened: as §1
M14 = test: Growth inhibition of human M14 cells after 48 hrs; assay type: functional; details: M14, 48 h; procedure, shortened: as §1
[1] = Octanol-water partition coefficient, log P of the compound by HPLC analysis; assay type: physicochemical
Procedure, shortened: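 Lipophilicity was measured by reversed-phase HPLC on a Nucleosil C18 column with isocratic water/methanol (3:1) at 0.5 ml/min and UV detection at 230 and 245 nm. Dead time was set with thiourea (t0 0.728 min). Retention factor was k = (tR − t0)/t0, and log P came from a calibration against at least six reference compounds.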

NCI-H322M = test: Growth inhibition of human NCI-H322M cells after 48 hrs; assay type: functional; procedure, shortened: as §1
[2] = Growth inhibition of human EKVX cells after 48 hrs; assay type: functional; procedure, shortened: as §1
[3] = Growth inhibition of human NCI-ADR-RES cells after 48 hrs; assay type: functional; procedure, shortened: as §1
MDA-MB-468 = test: Growth inhibition of human MDA-MB-468 cells after 48 hrs; assay type: functional; details: MDA-MB-468, 48 h; procedure, shortened: as §1
K562 = test: Growth inhibition of human K562 cells after 48 hrs; assay type: functional; details: K562, 48 h; procedure, shortened: as §1
SK-MEL-2 = test: Growth inhibition of human SK-MEL-2 cells after 48 hrs; assay type: functional; details: SK-MEL-2, 48 h; procedure, shortened: as §1
Aspergillus niger = test: Antimicrobial activity against Aspergillus niger assessed as inhibition at 20 ug/6 mm disk after 1 to 2 days by agar diffusion assay; assay type: functional
Procedure, shortened: (§2)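 Standard agar diffusion: 6-mm paper disks loaded with 20 µg of compound were placed on inoculated plates. Inhibition-zone diameter (mm) was read after 1 and 2 days of growth.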

MDA-MB-231 = test: Growth inhibition of human MDA-MB-231 cells after 48 hrs; assay type: functional; details: MDA-MB-231, 48 h; procedure, shortened: as §1
Candida albicans = test: Antimicrobial activity against Candida albicans assessed as inhibition at 20 ug/6 mm disk after 1 to 2 days by agar diffusion assay; assay type: functional; procedure, shortened: as §2
TK-10 = test: Growth inhibition of human TK10 cells after 48 hrs; assay type: functional; details: TK-10, 48 h
Procedure, shortened: (§3)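 Run by the NCI 58-cell-line screen under its standard cytotoxicity protocol. Compounds were first tested at a single dose, then at five doses. Cells were exposed to compound for 48 h.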

[4] = Growth inhibition of human RPMI8226 cells after 48 hrs; assay type: functional; details: RPMI-8226, 48 h; procedure, shortened: as §1
SW-620 = test: Growth inhibition of human SW620 cells after 48 hrs; assay type: functional; details: SW-620, 48 h; procedure, shortened: as §3
[5] = Growth inhibition of human SF295 cells after 48 hrs; assay type: functional; details: SF-295, 48 h, read-out: pLC50 (the source's name) (converted); procedure, shortened: as §1
HOP-62 = test: Growth inhibition of human HOP62 cells after 48 hrs; assay type: functional; details: HOP-62, 48 h; procedure, shortened: as §1
[6] = Growth inhibition of human UO31 cells after 48 hrs; assay type: functional; details: UO-31, 48 h; procedure, shortened: as §3
[7] = Growth inhibition of human RXF393 cells after 48 hrs; assay type: functional; details: RXF 393, 48 h; procedure, shortened: as §1
A-431 = test: Cytotoxicity against human A431 cells assessed as cell viability after 24 hrs incubation by MTT assay; assay type: functional, cell-based; details: A-431, 24 h
Procedure, shortened: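 Cell lines came from DSMZ; primary human fibroblasts served as non-cancer controls. Cells were grown in medium with 10% FCS, seeded at 50,000 cells/ml, and grown 2 days at 37 °C, 10% CO2. Serial dilutions were then added for 24 h. MTT (final 0.5 mg/ml) was added for 2 h. Formazan was pelleted, PBS-washed, dissolved in isopropanol/0.4% HCl and read at 590 nm. Two parallel experiments were run. IC50 was taken as the concentration giving 50% of untreated-control absorbance.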

[8] = Growth inhibition of human OVCAR3 cells after 48 hrs; assay type: functional; details: OVCAR-3, 48 h; procedure, shortened: as §1
[9] = Growth inhibition of human HCT15 cells after 48 hrs; assay type: functional; details: HCT-15, 48 h; procedure, shortened: as §1
Pseudomonas aeruginosa = test: Antimicrobial activity against Pseudomonas aeruginosa assessed as inhibition at 20 ug/6 mm disk after 1 to 2 days by agar diffusion assay; assay type: functional; procedure, shortened: as §2
NCI-H460 = test: Growth inhibition of human NCI-H460 cells after 48 hrs; assay type: functional; details: NCI-H460, 48 h, read-out: pLC50 (the source's name) (converted); procedure, shortened: as §1
[10] = Growth inhibition of human OVCAR5 cells after 48 hrs; assay type: functional; details: OVCAR-5, 48 h; procedure, shortened: as §1
NCI-H226 = test: Growth inhibition of human NCI-H226 cells after 48 hrs; assay type: functional; details: NCI-H226, 48 h; procedure, shortened: as §1
SF-268 = test: Growth inhibition of human SF268 cells after 48 hrs; assay type: functional; details: SF-268, 48 h; procedure, shortened: as §1
HT-29 = test: Growth inhibition of human HT-29 cells after 48 hrs; assay type: functional; details: HT-29, 48 h; procedure, shortened: as §1
DU-145 = test: Growth inhibition of human DU145 cells after 48 hrs; assay type: functional; details: DU-145, 48 h; procedure, shortened: as §1
Micrococcus luteus = test: Antimicrobial activity against Micrococcus luteus assessed as inhibition at 20 ug/6 mm disk after 1 to 2 days by agar diffusion assay; assay type: functional; procedure, shortened: as §2
[11] = read-out: pLC50 (the source's name) (converted)

SMILES: COc1ccc(N(CC(=O)NCCC[Te]c2ccccc2)C(=O)CCSC2=C(C)C(=O)c3ccccc3C2=O)cc1
- GI50 (MDA-MB-435): 2.45 µM
- CC50 (MDA-MB-435; [11]): 26.9 µM
- TGI (MDA-MB-435; read-out: pTGI (converted)): 6.31 µM
- GI50 (KM12): 0.417 µM
- CC50 (KM12; [11]): 5.13 µM
- TGI (KM12; read-out: pTGI (converted)): 1.51 µM
- GI50 (M14): 0.759 µM
- CC50 (M14; [11]): 5.25 µM
- TGI (M14; read-out: pTGI (converted)): 2.14 µM
- logP [1]: 1.97
- GI50 (NCI-H322M): 2.09 µM
- CC50 (NCI-H322M; [11]): 60.3 µM
- TGI (NCI-H322M; read-out: pTGI (converted)): 6.03 µM
- GI50 [2]: 0.38 µM
- CC50 [2, 11]: > 100 µM
- TGI ([2]; read-out: pTGI (converted)): 3.31 µM
- GI50 [3]: 0.955 µM
- LC50 [3]: 41.7 µM
- TGI ([3]; read-out: pTGI (converted)): 5.01 µM
- GI50 (MDA-MB-468): 1.66 µM
- LC50 (MDA-MB-468): 6.76 µM
- TGI (MDA-MB-468; read-out: pTGI (converted)): 3.39 µM
- GI50 (K562): 1.95 µM
- CC50 (K562; [11]): > 100 µM
- TGI (K562; read-out: pTGI (converted)): 5.13 µM
- GI50 (SK-MEL-2): 2.29 µM
- CC50 (SK-MEL-2; [11]): 14.8 µM
- TGI (SK-MEL-2; read-out: pTGI (converted)): 5.01 µM
- diameter of the inhibition zone (DIZ) (Aspergillus niger): 0 mm
- GI50 (MDA-MB-231): 1.23 µM
- LC50 (MDA-MB-231): 14.8 µM
- TGI (MDA-MB-231; read-out: pTGI (converted)): 3.89 µM
- diameter of the inhibition zone (DIZ) (Candida albicans): 0 mm
- GI50 (TK-10): 2.82 µM
- LC50 (TK-10): 28.8 µM
- TGI (TK-10; read-out: pTGI (converted)): 6.92 µM
- GI50 [4]: 0.55 µM
- CC50 [4, 11]: > 100 µM
- TGI ([4]; read-out: pTGI (converted)): 3.09 µM
- GI50 (SW-620): 1.95 µM
- CC50 (SW-620; [11]): 45.7 µM
- TGI (SW-620; read-out: pTGI (converted)): 5.62 µM
- CC50 [5]: > 100 µM
- GI50 (HOP-62): 0.339 µM
- CC50 (HOP-62; [11]): 3.8 µM
- TGI (HOP-62; read-out: pTGI (converted)): 1 µM
- GI50 [6]: 1.66 µM
- LC50 [6]: 8.71 µM
- TGI ([6]; read-out: pTGI (converted)): 2.19 µM
- GI50 [7]: 1.86 µM
- LC50 [7]: 7.94 µM
- TGI ([7]; read-out: pTGI (converted)): 3.8 µM
- IC50 (A-431): 1 µM
- GI50 [8]: 1.17 µM
- CC50 [8, 11]: 5.62 µM
- TGI ([8]; read-out: pTGI (converted)): 2.04 µM
- GI50 [9]: 0.447 µM
- CC50 [9, 11]: 24.5 µM
- TGI ([9]; read-out: pTGI (converted)): 2.34 µM
- diameter of the inhibition zone (DIZ) (Pseudomonas aeruginosa): 0 mm
- CC50 (NCI-H460): 4.68 µM
- GI50 [10]: 0.631 µM
- LC50 [10]: 6.46 µM
- TGI ([10]; read-out: pTGI (converted)): 2.24 µM
- GI50 (NCI-H226): 1.62 µM
- TGI (NCI-H226; read-out: pTGI (converted)): 3.63 µM
- GI50 (SF-268): 0.468 µM
- CC50 (SF-268; [11]): 5.5 µM
- TGI (SF-268; read-out: pTGI (converted)): 1.86 µM
- GI50 (HT-29): 1.62 µM
- CC50 (HT-29; [11]): 50.1 µM
- TGI (HT-29; read-out: pTGI (converted)): 4.9 µM
- GI50 (DU-145): 0.955 µM
- LC50 (DU-145): 4.9 µM
- TGI (DU-145; read-out: pTGI (converted)): 2.19 µM
- diameter of the inhibition zone (DIZ) (Micrococcus luteus): 8 mm
